Results: ChEMBL document CHEMBL1671645, “Pharmacokinetics and absorption of posaconazole oral suspension under various gastric conditions in healthy volunteers” (Antimicrob Agents Chemother, 2009)

Experiments:
[1] = Apparent total body clearance in healthy human at 400 mg administered as single dose suspension coadministered with nutritional supplement and 10 mg metoclopramide; type: ADME, organism-based; conditions: in vivo, po
Outline: (§1)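 A three-way crossover in 13 healthy subjects gave one 400 mg oral suspension dose with a nutritional supplement, either alone, with metoclopramide 10 mg orally three times daily on the day before and the day of dosing, or with a single 4 mg dose of loperamide. Plasma was taken 0–168 h for LC-MS/MS. Analysis was noncompartmental.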

[2] = AUC in fasted healthy human at 400 mg administered as single dose suspension after consumption of high fat meal; type: ADME, organism-based; conditions: plasma
Outline: (§2)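 In a crossover of 12 healthy subjects, each took a single 400 mg oral suspension dose 5 min before, midway through (about 10 min into a 20-min meal), or 20 min after a high-fat meal of about 50 g fat. Plasma was drawn 0–168 h and measured by LC-MS/MS. Parameters are noncompartmental, with AUC to the last measurable time.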

Homo sapiens [3] = experiment: AUC in fasted healthy human at 200 mg QID, po administered as suspension for 7 days; type: ADME, organism-based, Plasma; conditions: in vivo, 168 h
Outline: (§3)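 Twelve healthy subjects took oral suspension for 7 days as 400 mg BID or 200 mg QID, either fasting or with a Boost-type nutritional supplement, in a crossover with 14–21 day washouts. Nonfat snacks of 800 cal/day or less were allowed. Plasma was sampled 0–168 h after the day-7 morning dose only and analysed by LC-MS/MS. AUC is AUC_τ, normalized to dose.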

Homo sapiens [4] = experiment: Toxicity in healthy human assessed as dizziness at 200 mg QID, po administered as suspension for 7 days; type: organism-based; conditions: in vivo, 168 h
Outline: (§4)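 Healthy volunteers monitored for adverse events, vital signs, clinical laboratory values and 12-lead ECG. Adverse events tabulated by body system or organ class and severity and summarized by treatment across the crossover regimens.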

[5] = Tmax in fasted healthy human at 400 mg administered as single dose suspension 5 mins before consumption of high fat meal; type: ADME, organism-based; conditions: in vivo
Outline: (§5)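 Single oral suspension dose in healthy volunteers while fasting, 5 min before, midway through (about 10 min into a 20-min meal), or 20 min after a high-fat meal (approx 50 g fat); four-way crossover, 7–10-day washout. Plasma 0–168 h by LC-MS/MS (LLOQ 5.00 ng/ml). t1/2 = ln(2)/K; Tmax median.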

Homo sapiens [6] = experiment: Toxicity in healthy human assessed as asthenia at 400 mg BID, po administered as suspension for 7 days coadministered with nutritional supplement; type: organism-based; conditions: in vivo, 168 h; outline: as §4
[7] = Half life in fasted healthy human at 400 mg administered as single dose suspension after consumption of high fat meal; type: ADME, organism-based; conditions: in vivo; outline: as §5
[8] = AUC in fasted healthy human at 400 mg administered as single dose suspension after 20 mins after consumption of high fat meal; type: ADME, organism-based; set-up: dose 400 mg; conditions: plasma; outline: as §2
Homo sapiens [9] = experiment: Toxicity in healthy human assessed as headache at 400 mg BID, po administered as suspension for 7 days; type: organism-based; conditions: in vivo, 168 h
Outline: (§6)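 Healthy volunteers (n = 12) took oral posaconazole suspension (40 mg/ml) for 7 days in a four-way randomized crossover with a 14- to 21-day washout. Subjects stayed fasted throughout, with nonfat snacks up to 800 cal/day allowed. Where given, Boost was taken with each dose. Safety covered adverse events, vital signs, clinical labs and 12-lead ECG, with AEs tabulated by body system and severity per treatment.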

[10] = AUC in fasted healthy human at 400 mg administered as single dose suspension; type: ADME, organism-based; conditions: plasma
[11] = Cmax in fasted healthy human plasma at 400 mg administered as single dose suspension coadministered with acidic carbonated beverage; type: ADME, organism-based; set-up: dose 400 mg
Outline: (§7)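 This was a four-way crossover in 12 healthy subjects with 7–10 day washouts. Each took one fasting 400 mg oral suspension dose, with 12 oz ginger ale and/or esomeprazole 40 mg once each morning on days −2 to 1, with dosing on day 1. Plasma was sampled 0–168 h and measured by LC-MS/MS (LLOQ 5.00 ng/ml). Analysis was noncompartmental, with CL/F = dose/AUC_I and V/F = (CL/F)/K.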

[12] = Half life in fasted healthy human at 400 mg administered as single dose suspension coadministered with proton pump inhibitor; type: ADME, organism-based; conditions: in vivo
Outline: (§8)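 Single oral suspension dose in fasting healthy volunteers, alone, with 12 oz ginger ale, after esomeprazole 40 mg once each morning days −2 to 1, or both; four-way crossover, 7–10-day washout. EDTA plasma 0–168 h. LC-MS/MS (LLOQ 5.00 ng/ml). t1/2 = ln(2)/K from terminal log-linear regression; Tmax median.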

Homo sapiens [13] = experiment: Toxicity in healthy human assessed as headache at 200 mg QID, po administered as suspension for 7 days coadministered with nutritional supplement; type: organism-based; conditions: in vivo, 168 h; outline: as §6
Homo sapiens [14] = experiment: Toxicity in healthy human assessed as asthenia at 200 mg QID, po administered as suspension for 7 days coadministered with nutritional supplement; type: organism-based; conditions: in vivo, 168 h; outline: as §4
Homo sapiens [15] = experiment: Apparent total body clearance in healthy human at 200 mg QID, po administered as suspension for 7 days coadministered with nutritional supplement; type: ADME, organism-based; conditions: in vivo, 168 h; outline: as §3
[16] = Apparent total body clearance in fasted healthy human at 400 mg administered as single dose suspension coadministered with proton pump inhibitor; type: ADME, organism-based; conditions: in vivo; outline: as §7
[17] = Half life in healthy human at 400 mg administered as single dose suspension coadministered with nutritional supplement and 4 mg loperamide as two 2 mg tablets; type: ADME, organism-based; conditions: in vivo
Outline: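 Oral suspension (40 mg/ml) single dose with nutritional supplement plus loperamide 4 mg single dose, healthy volunteers, three-way crossover with 7–10-day washout. EDTA plasma drawn predose and 1–168 h postdose. LC-MS/MS assay (LLOQ 5.00 ng/ml). Noncompartmental parameters; Tmax reported as median (range).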

[18] = Tmax in fasted healthy human at 400 mg administered as single dose suspension coadministered with acidic carbonated beverage; type: ADME, organism-based; conditions: in vivo; outline: as §8
[19] = AUC in healthy human at 400 mg administered as single dose suspension coadministered with nutritional supplement and 10 mg metoclopramide; type: ADME, organism-based; conditions: plasma; outline: as §1
[20] = Cmax in fasted healthy human plasma at 400 mg administered as single dose suspension 5 mins before consumption of high fat meal; type: ADME, organism-based; set-up: dose 400 mg; outline: as §2
Homo sapiens [21] = experiment: Toxicity in healthy human assessed as adverse events at 400 mg administered as single dose suspension coadministered with nutritional supplement; type: organism-based; conditions: in vivo; outline: as §4
[22] = Tmax in fasted healthy human at 400 mg administered as single dose suspension after 20 mins after consumption of high fat meal; type: ADME, organism-based; conditions: in vivo; outline: as §5
Homo sapiens [23] = experiment: Toxicity in healthy human assessed as fatigue at 400 mg administered as single dose suspension coadministered with nutritional supplement and 4 mg loperamide as two 2 mg tablets; type: organism-based; conditions: in vivo
Outline: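 Three-way randomized crossover in 13 healthy volunteers with a 7- to 10-day washout. Each period was one 400-mg oral posaconazole suspension dose with a nutritional supplement. Metoclopramide 10 mg was given orally three times daily on the day before and the day of dosing; loperamide was a single 4 mg. Safety was assessed from adverse events, tabulated by body system and severity per treatment.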

[24] = Apparent volume of distribution in fasted healthy human at 400 mg administered as single dose suspension; type: ADME, organism-based; conditions: in vivo, read-out: Vc/F
Homo sapiens [25] = experiment: Toxicity in healthy human assessed as headache at 200 mg QID, po administered as suspension for 7 days; type: organism-based; conditions: in vivo, 168 h; outline: as §6
[26] = Half life in fasted healthy human at 400 mg administered as single dose suspension coadministered with acidic carbonated beverage; type: ADME, organism-based; conditions: in vivo; outline: as §8
Homo sapiens [27] = experiment: Toxicity in healthy human assessed as adverse events at 400 mg administered as single dose suspension coadministered with nutritional supplement and 10 mg metoclopramide; type: organism-based; conditions: in vivo; outline: as §4
Homo sapiens [28] = experiment: Toxicity in healthy human assessed as adverse events at 400 mg administered as single dose suspension coadministered with proton pump inhibitor; type: organism-based; set-up: scale not given: the % may be the effect or the level left; conditions: in vivo; outline: as §4

## CC[C@@H]([C@H](C)O)n1ncn(-c2ccc(N3CCN(c4ccc(OC[C@@H]5CO[C@@](Cn6cncn6)(c6ccc(F)cc6F)C5)cc4)CC3)cc2)c1=O [POSACONAZOLE]
[1]
  CL/F: 993 mL/min
[2]
  AUC: 21000 ng·h/mL
Homo sapiens [3]
  AUC: 132000 ng·h/mL
Homo sapiens [4]
  Activity: 33%
[5]
  Tmax: 7 h
Homo sapiens [6]
  Activity: 25%
[7]
  half-life: 22.6 h
[8]
  AUC at 20 min: 21000 ng·h/mL
Homo sapiens [9]
  Activity: 25%
[10]
  AUC: 5600 ng·h/mL
[11]
  Cmax: 286 ng/mL
[12]
  half-life: 25.7 h
Homo sapiens [13]
  Activity: 25%
Homo sapiens [14]
  Activity: 25%
Homo sapiens [15]
  CL/F: 20.4 L/h
[16]
  CL/F: 1930 mL/min
[17]
  half-life: 27.5 h
[18]
  Tmax: 4 h
[19]
  AUC: 7390 ng·h/mL
[20]
  Cmax: 274 ng/mL
Homo sapiens [21]
  Activity: 38%
[22]
  Tmax: 6 h
Homo sapiens [23]
  Activity: 15%
[24]
  Vd/F: 3330 L
Homo sapiens [25]
  Activity: 25%
[26]
  half-life: 25.2 h
Homo sapiens [27]
  Activity: 38%
Homo sapiens [28]
  Activity: 25%
